“And” between values parts separate entries of the source, which are not always exact repeats. Identical values can stand only once.
System: HEK-293T
Assay: Multiplex assay against HEK293T
Type: toxicity, cell-based
Conditions: human
Outline: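 Phenotypes for tubulin, mitochondrial mass and membrane permeability are expressed as per cents of healthy-nucleus cells. Cells were stained live at seeding with Hoechst33342, BioTracker Green Microtubule Cytoskeleton Dye, MitoTracker Red and Annexin V Alexa Fluor 680, then imaged after compound addition on a CQ1 microscope at 37°C and 5% CO2. Machine-learning gating in CellPathfinder separated Hoechst high-intensity objects from normal cells, divided normal cells by nuclear state (healthy, pyknosed, fragmented) and divided pyknosed cells into mitotic or apoptotic.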

[1] = 12 h, 1 µM, compound concentration 1 uM
[2] = 12 h, 10 µM, compound concentration 10 uM
[3] = 24 h, 1 µM, compound concentration 1 uM
[4] = 24 h, 10 µM, compound concentration 10 uM
[5] = 48 h, 1 µM, compound concentration 1 uM
[6] = 48 h, 10 µM, compound concentration 10 uM

Clc1ccccc1C(c1ccccc1)(c1ccccc1)n1cccn1
Population Apoptotic (%) [1]: 7.87% and 11.11%
Population Fragmented Nuclei (%) [1]: 1.79% and 6.3%
Population Hoechst High Intensity Objects (%) [1]: 0%
Population Membrane Permeable-Phenotype (%) [1]: 0% and 5%
Population Mitochondria Different-Phenotype (%) [1]: 33.99% and 35%
Population Mitotic Cells (%) [1]: 92.13% and 88.89%
Population Normal (%) [1]: 100%
Population Pyknosed Nuclei (%) [1]: 37.8% and 77.95%
Total Cell Count [1]: 336 and 127
Population Apoptotic (%) [2]: 10.45% and 10.49%
Population Fragmented Nuclei (%) [2]: 2.33% and 0.57%
Population Hoechst High Intensity Objects (%) [2]: 0.33% and 0%
Population Membrane Permeable-Phenotype (%) [2]: 0%
Population Mitochondria Different-Phenotype (%) [2]: 33.96% and 33.33%
Population Mitotic Cells (%) [2]: 89.55% and 89.51%
Population Normal (%) [2]: 99.67% and 100%
Population Pyknosed Nuclei (%) [2]: 44.67% and 82.18%
Total Cell Count [2]: 301 and 174
Population Apoptotic (%) [3]: 11.32% and 14.85%
Population Fragmented Nuclei (%) [3]: 0.96% and 6.08%
Population Hoechst High Intensity Objects (%) [3]: 0.19% and 0%
Population Membrane Permeable-Phenotype (%) [3]: 0.49% and 2.63%
Population Mitochondria Different-Phenotype (%) [3]: 14.43% and 13.16%
Population Mitotic Cells (%) [3]: 88.68% and 85.15%
Population Normal (%) [3]: 99.81% and 100%
Population Tubulin-Different-Phenotype (%) [3]: 9.78% and 7.89%
Population Apoptotic (%) [4]: 19.64% and 15.94%
Population Fragmented Nuclei (%) [4]: 2.8% and 0.54%
Population Healthy Nuclei (%) [4]: 71.1% and 24.46%
Population Hoechst High Intensity Objects (%) [4]: 0.23% and 0%
Population Membrane Permeable-Phenotype (%) [4]: 1.31% and 0%
Population Mitochondria Different-Phenotype (%) [4]: 27.87% and 13.33%
Population Mitotic Cells (%) [4]: 80.36% and 84.06%
Population Normal (%) [4]: 99.77% and 100%
Population Pyknosed Nuclei (%) [4]: 26.11% and 75%
Total Cell Count [4]: 430 and 184
Population Apoptotic (%) [5]: 7.89% and 12.96%
Population Fragmented Nuclei (%) [5]: 3.42% and 3.98%
Population Healthy Nuclei (%) [5]: 87.9% and 72.12%
Population Hoechst High Intensity Objects (%) [5]: 0% and 1.74%
Population Membrane Permeable-Phenotype (%) [5]: 5.37% and 2.45%
Population Mitochondria Different-Phenotype (%) [5]: 12.03% and 23.31%
Population Mitotic Cells (%) [5]: 92.11% and 87.04%
Population Normal (%) [5]: 100% and 98.26%
Population Pyknosed Nuclei (%) [5]: 8.68% and 23.89%
Population Apoptotic (%) [6]: 9.93% and 27.4%
Population Fragmented Nuclei (%) [6]: 4.13% and 2.25%
Population Healthy Nuclei (%) [6]: 81.99% and 70.41%
Population Hoechst High Intensity Objects (%) [6]: 0%
Population Membrane Permeable-Phenotype (%) [6]: 8.52% and 2.66%
Population Mitochondria Different-Phenotype (%) [6]: 24.73% and 43.09%
Population Mitotic Cells (%) [6]: 90.07% and 72.6%
Population Normal (%) [6]: 100%
Population Pyknosed Nuclei (%) [6]: 13.88% and 27.34%

Cc1sc2c(c1C)C(c1ccc(Cl)cc1)=N[C@H](CC(=O)OC(C)(C)C)c1nnc(C)n1-2
Population Apoptotic (%) [1]: 40% and 44%
Population Fragmented Nuclei (%) [1]: 8% and 6%
Population Healthy Nuclei (%) [1]: 80% and 76%
Population Hoechst High Intensity Objects (%) [1]: 8% and 9%
Population Membrane Permeable-Phenotype (%) [1]: 0%
Population Mitochondria Different-Phenotype (%) [1]: 49% and 65%
Population Mitotic Cells (%) [1]: 60% and 55%
Population Normal (%) [1]: 91% and 90%
Population Pyknosed Nuclei (%) [1]: 10% and 17%
Population Tubulin-Different-Phenotype (%) [1]: 32% and 26%
Total Cell Count [1]: 478 and 333
Population Apoptotic (%) [2]: 41% and 66%
Population Fragmented Nuclei (%) [2]: 7% and 5%
Population Healthy Nuclei (%) [2]: 76% and 72%
Population Hoechst High Intensity Objects (%) [2]: 7% and 10%
Population Membrane Permeable-Phenotype (%) [2]: 0%
Population Mitochondria Different-Phenotype (%) [2]: 74% and 90%
Population Mitotic Cells (%) [2]: 58% and 33%
Population Normal (%) [2]: 92% and 89%
Population Pyknosed Nuclei (%) [2]: 15% and 21%
Population Tubulin-Different-Phenotype (%) [2]: 67% and 70%
Total Cell Count [2]: 395 and 303
Population Apoptotic (%) [3]: 32%
Population Fragmented Nuclei (%) [3]: 10%
Population Healthy Nuclei (%) [3]: 76% and 82%
Population Hoechst High Intensity Objects (%) [3]: 5% and 6%
Population Membrane Permeable-Phenotype (%) [3]: 0%
Population Mitochondria Different-Phenotype (%) [3]: 29% and 43%
Population Mitotic Cells (%) [3]: 68% and 67%
Population Normal (%) [3]: 94% and 93%
Population Pyknosed Nuclei (%) [3]: 13% and 6%
Population Tubulin-Different-Phenotype (%) [3]: 19% and 11%
Total Cell Count [3]: 609 and 479
Population Apoptotic (%) [4]: 41% and 49%
Population Fragmented Nuclei (%) [4]: 8% and 3%
Population Healthy Nuclei (%) [4]: 68% and 76%
Population Hoechst High Intensity Objects (%) [4]: 4% and 6%
Population Membrane Permeable-Phenotype (%) [4]: 0% and 1%
Population Mitochondria Different-Phenotype (%) [4]: 64% and 76%
Population Mitotic Cells (%) [4]: 58% and 50%
Population Normal (%) [4]: 95% and 93%
Population Pyknosed Nuclei (%) [4]: 23% and 19%
Population Tubulin-Different-Phenotype (%) [4]: 46% and 47%
Total Cell Count [4]: 468 and 378
Population Apoptotic (%) [5]: 18% and 30%
Population Fragmented Nuclei (%) [5]: 11% and 14%
Population Healthy Nuclei (%) [5]: 80% and 79%
Population Hoechst High Intensity Objects (%) [5]: 3% and 4%
Population Membrane Permeable-Phenotype (%) [5]: 1% and 0%
Population Mitochondria Different-Phenotype (%) [5]: 16% and 21%
Population Mitotic Cells (%) [5]: 81% and 69%
Population Normal (%) [5]: 96% and 95%
Population Pyknosed Nuclei (%) [5]: 7% and 5%
Population Tubulin-Different-Phenotype (%) [5]: 10% and 12%
Total Cell Count [5]: 1012 and 685
Population Apoptotic (%) [6]: 31% and 55%
Population Fragmented Nuclei (%) [6]: 9% and 8%
Population Healthy Nuclei (%) [6]: 73% and 76%
Population Hoechst High Intensity Objects (%) [6]: 3% and 5%
Population Membrane Permeable-Phenotype (%) [6]: 0%
Population Mitochondria Different-Phenotype (%) [6]: 47% and 66%
Population Mitotic Cells (%) [6]: 68% and 44%
Population Normal (%) [6]: 96% and 94%
Population Pyknosed Nuclei (%) [6]: 16% and 15%
Population Tubulin-Different-Phenotype (%) [6]: 19% and 28%
Total Cell Count [6]: 641 and 525

CN(C)CCOc1ccc(/C(=C(/CCCO)c2ccccc2)c2ccc(O)cc2)cc1
Population Apoptotic (%) [1]: 11.33% and 11.76%
Population Fragmented Nuclei (%) [1]: 1.07% and 2.99%
Population Hoechst High Intensity Objects (%) [1]: 0%
Population Membrane Permeable-Phenotype (%) [1]: 0.91% and 0%
Population Mitochondria Different-Phenotype (%) [1]: 37.73% and 15.38%
Population Mitotic Cells (%) [1]: 88.67% and 88.24%
Population Normal (%) [1]: 100%
Population Pyknosed Nuclei (%) [1]: 40.11% and 81.44%
Total Cell Count [1]: 374 and 167
Population Apoptotic (%) [2]: 12.57% and 17.97%
Population Fragmented Nuclei (%) [2]: 0.31% and 2.14%
Population Hoechst High Intensity Objects (%) [2]: 0%
Population Membrane Permeable-Phenotype (%) [2]: 0%
Population Mitochondria Different-Phenotype (%) [2]: 37.01% and 22.22%
Population Mitotic Cells (%) [2]: 87.43% and 82.03%
Population Normal (%) [2]: 100%
Population Pyknosed Nuclei (%) [2]: 59.87% and 91.43%
Population Tubulin-Different-Phenotype (%) [2]: 44.09% and 66.67%
Total Cell Count [2]: 319 and 140
Population Apoptotic (%) [3]: 20.61% and 15.97%
Population Fragmented Nuclei (%) [3]: 0.56% and 3.01%
Population Healthy Nuclei (%) [3]: 68.54% and 25.3%
Population Hoechst High Intensity Objects (%) [3]: 0.37% and 0%
Population Membrane Permeable-Phenotype (%) [3]: 1.09% and 2.38%
Population Mitochondria Different-Phenotype (%) [3]: 18.85% and 28.57%
Population Mitotic Cells (%) [3]: 79.39% and 84.03%
Population Normal (%) [3]: 99.63% and 100%
Population Pyknosed Nuclei (%) [3]: 30.9% and 71.69%
Population Tubulin-Different-Phenotype (%) [3]: 22.68% and 21.43%
Population Apoptotic (%) [4]: 44.56% and 45.71%
Population Fragmented Nuclei (%) [4]: 1.1% and 3.91%
Population Hoechst High Intensity Objects (%) [4]: 0%
Population Membrane Permeable-Phenotype (%) [4]: 1.19% and 5.56%
Population Mitochondria Different-Phenotype (%) [4]: 45.83% and 33.33%
Population Mitotic Cells (%) [4]: 55.44% and 54.29%
Population Normal (%) [4]: 100%
Population Pyknosed Nuclei (%) [4]: 52.88% and 82.03%
Population Tubulin-Different-Phenotype (%) [4]: 79.76% and 72.22%
Total Cell Count [4]: 365 and 128
Population Apoptotic (%) [5]: 11.64% and 29.47%
Population Fragmented Nuclei (%) [5]: 1.39% and 0.98%
Population Healthy Nuclei (%) [5]: 85.94% and 52.45%
Population Hoechst High Intensity Objects (%) [5]: 0.26% and 0%
Population Membrane Permeable-Phenotype (%) [5]: 6.57% and 1.87%
Population Mitochondria Different-Phenotype (%) [5]: 21.52% and 41.12%
Population Mitotic Cells (%) [5]: 88.36% and 70.53%
Population Normal (%) [5]: 99.74% and 100%
Population Apoptotic (%) [6]: 39.36% and 66.67%
Population Fragmented Nuclei (%) [6]: 0.98% and 2.22%
Population Hoechst High Intensity Objects (%) [6]: 1.92% and 1.46%
Population Membrane Permeable-Phenotype (%) [6]: 1.57% and 0%
Population Mitochondria Different-Phenotype (%) [6]: 81.82% and 77.78%
Population Mitotic Cells (%) [6]: 60.64% and 33.33%
Population Normal (%) [6]: 98.08% and 98.54%
Population Pyknosed Nuclei (%) [6]: 36.72% and 77.78%

— ChEMBL document CHEMBL5724801, “EUbOPEN Chemogenomics Library - Multiplex” (2024)
